# Published values collected from several papers.
# Target: Homeodomain-interacting protein kinase 3 (HIPK3, Homo sapiens, UniProt Q9H422)
Compound,assay,conditions,quantity,value
CCN(CC)CCNC(=O)c1c(C)[nH]c(/C=C2\C(=O)Nc3ccc(F)cc32)c1C,"enzyme activity, inhibitor",0.3 µM,inhibition,21%
Nc1ncnc2occ(-c3ccc(NC(=O)Nc4cc(C(F)(F)F)ccc4F)cc3)c12,"cell-free assay, inhibitor",20 µM,remaining signal,0.7%
CCc1ccccc1C(=O)Nc1n[nH]c2c(C)c(F)c(C3C(C#N)=C(C)N(C)C(C)=C3C#N)cc12,"cell-free assay, competition with immobilised ligand",1 µM,remaining binding,100%
FC(F)(F)Oc1cccc(-c2cnc3ccc(-c4ccncc4)nn23)c1,"enzyme activity, inhibitor, radiometric",5 µM,activity vs control,35%
O=C1Nc2ccc(Cl)cc2C1=Cc1cc(Cl)c(O)c(Cl)c1,cell-free assay,0.5 µM,remaining signal,91.5%
Cc1cc(NC(=O)c2cccc3cc(-c4cccc5[nH]nc(N)c45)ccc23)ccc1F,"enzyme activity, inhibitor",0.1 µM,activity vs control,92%
COc1cc(Nc2cnc(C#N)c(O[C@H](C)CN(C)C)n2)ncc1-c1cnn(C)c1,"enzyme activity, inhibitor, radiometric",10 µM,remaining activity,111%
COc1ccc2c(O[C@@H]3C[C@H]4C(=O)N[C@]5(C(=O)O)CC5/C=C\CCCCC[C@H](NC(=O)OC5CCCC5)C(=O)N4C3)cc(-c3csc(NC(=O)C(C)C)n3)nc2c1C (stereo partly drawn),"cell-free assay, competition with immobilised ligand",1 µM,remaining binding,83%
Cc1ccc(NC(=O)c2ccc(C)c(C(F)(F)F)c2)cc1C#Cc1nn(C2CCC(O)CC2)c2ncnc(N)c12 (stereo not drawn),cell-free assay,10 µM,remaining signal,81%
O=C(Nc1cccnn1)N1CC(C/C=C/c2cncc(Oc3ccc(C(F)(F)F)cn3)n2)C1,"cell-free assay, competition with immobilised ligand",1 µM,remaining binding,74%
O=C1NC(=O)c2cc(Nc3ccc(F)cc3)c(Nc3ccc(F)cc3)cc21,cell-free assay,0.5 µM,remaining signal,95.3%
Cc1c(C(=O)O)cc(-c2ccc(C3CCNCC3)cc2)c2ccc(-c3ccc(C(F)(F)F)cc3)cc12,"binding, competition with immobilised ligand",1 µM,remaining binding,100%
COc1cccc(CCNc2nc3cc(C(=O)O)ccc3c3cncnc23)c1,"enzyme activity, inhibitor, radiometric",1 µM,remaining activity,27%
CC/C(=N\NC(=O)NCc1cccc(O)c1)c1ccc(O)c(C)c1O,"enzyme activity, inhibitor",0.1 µM,inhibition,2.5%
O=C(O)c1ccc2c(c1)nc(NCCc1ccccc1)c1ncncc12,"enzyme activity, inhibitor, radiometric",1 µM,remaining activity,16%
COc1cc(-c2cc(-c3ccc(N4CCNCC4)cc3)cnc2C)cc(OC)c1OC,"enzyme activity, inhibitor",1 µM,inhibition,2%
Cc1ccc(Nc2nccc(N(C)c3ccc4c(C)n(C)nc4c3)n2)cc1S(N)(=O)=O,"enzyme activity, inhibitor",0.3 µM,inhibition,24%
CN([C@@H]1CCc2c(CC(=O)O)c3ccccc3n2C1)S(=O)(=O)c1ccc(F)cc1,"cell-free assay, competition with immobilised ligand",1 µM,remaining binding,71%
O=C(O)c1ccc2c(c1)nc(Nc1ccccc1Cl)c1ncncc12,"enzyme activity, inhibitor, radiometric",1 µM,remaining activity,17%
N#Cc1ccc(Nc2ccc3[nH]c(=O)[nH]c3c2)c(Cl)c1,"cell-free assay, competition with immobilised ligand",1 µM,remaining binding,94%
O=C(O)c1ccc2c(c1)nc(NCCc1cccc(F)c1)c1ncncc12,"enzyme activity, inhibitor, radiometric",1 µM,remaining activity,27%
N#CCCc1ccc2c(c1)-c1[nH]c3ccc([N+](=O)[O-])cc3c1CC(=O)N2,cell-free assay,0.5 µM,remaining signal,104%
COc1cccc(CCNc2nc3cc(C(=O)O)ccc3c3cnccc23)c1,"enzyme activity, inhibitor, radiometric",1 µM,remaining activity,21%
Cc1nc(Cc2cccc(C(F)(F)F)c2)sc1-c1ccc(C(N)=O)nc1,"cell-free assay, competition with immobilised ligand",1 µM,remaining binding,100%
N#Cc1cccc(Nc2nc3cc(C(=O)O)ccc3c3cncnc23)c1,"enzyme activity, inhibitor, radiometric",1 µM,remaining activity,8%
CCOc1cc(-c2nncn2C)ccc1Nc1ncc2cc(C)nc(NCC(C)(C)C)c2n1,"enzyme activity, inhibitor, FRET",1 µM,inhibition,< 15%
O=C(O)c1ccc2c(c1)nc(Nc1cccc(F)c1)c1ccncc12,"enzyme activity, inhibitor, radiometric",1 µM,remaining activity,10%
COc1cc2ncnc(Nc3ccc(Oc4ccccc4)c(C)c3C)c2cc1OC,"enzyme activity, inhibitor",1 µM,inhibition,1%
NS(=O)(=O)c1cc(NC(=O)Cc2ccccc2)ccc1Oc1cccc(Cl)c1,"cell-free assay, competition with immobilised ligand",1 µM,remaining binding,84%
O=C(O)c1ccc2c(c1)nc(NCCc1cccc(F)c1)c1ccncc12,"enzyme activity, inhibitor, radiometric",1 µM,remaining activity,8%
